Measurements as given in article PMC10432884 (Clinical and Translational Science, 2023).
Where two headings read alike, the source gives them in different places.

Experiments:
[1] = First-in-human trial, all phases: overall pharmacokinetics; assay type: in vivo
healthy subjects = assay: First-in-human trial, food-interaction; assay type: in vivo
Method in brief: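 Safety covered all dosed subjects in the SAD, MAD and FI phases: AEs (MedDRA 21.1), concomitant medication, vital signs, ECGs, physical exams and safety labs. BP was taken after 5 min supine, then ≥1 min sitting and 1–3 min standing. Orthostasis was defined as an SBP fall ≥20 mmHg or DBP fall ≥10 mmHg within 3 min standing. TEAEs were summarized by treatment, organ class, severity and drug-relatedness.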

[2] = dogs, preclinical experiments, cited from earlier work
[3] = FI phase pharmacokinetics; assay type: in vivo, human
Method in brief: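 Open-label, randomized two-period crossover in 14 healthy subjects. Each received a single 10 mg oral tablet fasted, or ~30 min after a high-fat meal (800–1000 kcal). Washout was 21 days. Plasma (K-EDTA) was sampled predose and 15 min–48 h postdose, plus days 7 and 14 (period 1) and days 5 and 9 (period 2), and assayed by validated LC-MS/MS (LLOQ 1.00 ng/mL). Cmax, AUCτ and AUCinf were compared by ANOVA (food, sequence, period fixed; subject-within-sequence random).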

[4] = monkeys, preclinical experiments, cited from earlier work
[5] = FI sequence 10 mg Fasted‐Fed (n = 7)
[6] = FI sequence 10 mg Fed‐Fasted (n = 7)

**Q.** What does the source list for `Fc1ccccc1Cc1nc(-c2nc(C(F)(F)F)n[nH]2)cn2ccnc12` [zagociguat, 8‐(2‐fluorobenzyl)‐6‐(3‐(trifluoromethyl)‐1H‐1,2,4‐triazol‐5‐yl)imidazo[1,2‐a]pyrazine]?
**A.** half-life ([1]; human, plasma, oral): 52.8 to 67.1 h; Exposure vs dose ([1]; single and multiple escalating doses): increased in a dose‐proportional manner; Orthostatic hypotension events (healthy subjects; FI phase): No orthostatic hypotension events; Subjects with dizziness TEAEs (healthy subjects; FI phase, 10 mg, fed and fasted): Three; Subjects discontinued from study drug due to ≥1 TEAE (healthy subjects; [5]): 0 n; Subjects with ≥1 SAE (healthy subjects; [5]): 0 n; Subjects with ≥1 study drug related TEAE (healthy subjects; [5]): 2 n; TEAEs (healthy subjects; [5]): 7 n; Subjects discontinued from study drug due to ≥1 TEAE (healthy subjects; [6]): 0 n; Subjects with ≥1 SAE (healthy subjects; [6]): 0 n; Subjects with ≥1 study drug related TEAE (healthy subjects; [6]): 1 n; TEAEs (healthy subjects; [6]): 7 n; CSF/free plasma ratio ([2]; 1 h after oral 1 mg/kg): 0.45; CSF/free plasma ratio ([2]; 2 h after oral 1 mg/kg): 0.32; CSF/free plasma ratio ([2]; 4 h after oral 1 mg/kg): 0.3; CSF/free plasma ratio ([2]; 8 h after oral 1 mg/kg): 0.28; Food effect ([3]; FI 10 mg, high-fat meal vs fasted): no food effects were observed; C max LSM ratio fed vs. fasted ([3]; FI 10 mg, 95% CI: 0.94, 1.03): 0.99; Plasma concentration in predose samples of second treatment period ([3]; FI, 21-day washout, limit of quantification 1.00 ng/mL): below the limit of quantification; Geometric mean CSF/free plasma ratio ([4]; intravenous administration): 0.57; Geometric mean CSF/free plasma ratio ([4]; oral administration): 0.48
